Measurements taken from the RNAGym collection of RNA variant scans (doi:10.1126/science.aae0568).
Fewer inactive variants are shown than the library holds.

B1: tRNA (parent)
chain: GUUCCGUUGGCGUAAUGGUAACGCGUCUCCCUCCUAAGGAGAAGACUGCGGGUUCGAGUCCCGUACGGAACG

Variants of: B1
Test: yeast fitness relative to wild type (ratio to wild type); higher = fitter; tRNA-Arg(CCU), competitive growth, 37 C, YPD
Summary of the method: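 Changes in genotype frequencies gave Darwinian fitness relative to wild type. Frequencies were read by 100-nucleotide paired-end sequencing of gene amplicons before and after pooled Saccharomyces cerevisiae strains, carrying tRNA-Arg(CCU) gene variants at the native locus, were competed in YPD at 37°C for 24 hours in six replicates. A genotype was kept only with ≥ 100 starting reads, and estimates < 0.5 were set to 0.5.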

| Variant | yeast fitness |
| --- | --- |
| G12A C31A A42G A57U U59A | ≤ 0.5 |
| G12A C27U C30A C55U A57C | ≤ 0.5 |
| G12A A36U G63A | ≤ 0.5 |
| G12A C24A A36U C61U G67U | 0.69 |
| G12A A21G C34U | ≤ 0.5 |
| G12A C24A A36U U54C C61U | ≤ 0.5 |
| G12A C27U | 0.942 |
| G12A C27G | 0.71 |
| G12A C27A | 0.844 |
| G12A A43C C46U | 0.764 |
| G12A C27G G48A | ≤ 0.5 |
| G12A A21G C31A | 0.625 |
| G12A A21U C55U C62G | ≤ 0.5 |
| G12A A36C G41C | ≤ 0.5 |
| G12A C24G C33G A36C A37C A42C A65U | ≤ 0.5 |
| G12A C24U G58A U59A A65U | ≤ 0.5 |
| G12A A37G A65C | ≤ 0.5 |
| G12A C27G C34A C49A C60G C61U | 0.527 |
| G12A A40C A69C | 0.757 |
| G12A C27G C55A G58A | ≤ 0.5 |
| G12A A21U A69C | ≤ 0.5 |
| G12A A65C | 0.851 |
| G12A C22A | 1.03 |
| G12A C22U | 0.873 |

| Variant | yeast fitness |
| --- | --- |
| G12A A37G U59C | ≤ 0.5 |
| G12A A36U A37C A43G A57U | ≤ 0.5 |
| G12A A37G A65G A69C | ≤ 0.5 |
| G12A A42G A65U | ≤ 0.5 |
| G12A A42G A65C | 0.6 |
| G12A A40C U59G A65G | ≤ 0.5 |
| G12A C30A C55A G67A | ≤ 0.5 |
| G12A C27G U32G G67C | ≤ 0.5 |
| G12A C24G U35A A40U G41A A42C | ≤ 0.5 |
| G12A C24G G38A A40C A43C C46U G68C A69U | ≤ 0.5 |
| G12A A43U C62U | 0.807 |
| G12A A21G C31A A65U A70U | ≤ 0.5 |
| G12A A21C U35G G51A | ≤ 0.5 |
| G12A A42C G52A | 0.585 |
| G12A C24A A36C A70C | ≤ 0.5 |
| G12A C24U C29A | ≤ 0.5 |
| G12A C30G C49A G51A | ≤ 0.5 |
| G12A C31G | 0.963 |
| G12A A21C C24A A69C | 0.933 |
| G12A C24G | 0.758 |
| G12A C24U | 0.697 |
| G12A C24A | 0.751 |
| G12A C24U G67C | 0.603 |
| G12A C27G C46A C55U | 0.603 |

| Variant | yeast fitness |
| --- | --- |
| G12A A36C G41A U53C | ≤ 0.5 |
| G12A C24G U26G G39C C49G | 0.511 |
| G12A C27G A70C | ≤ 0.5 |
| G12A A21U C66U A69C | ≤ 0.5 |
| G12A C27G A42C | 0.548 |
| G12A C24U C34U G58C C62G G67A | 0.542 |
| G12A C29A A42U C46U C55A G56C | ≤ 0.5 |
| G12A C29A A45G | ≤ 0.5 |
| G12A A37C C61U | ≤ 0.5 |
| G12A C24A C27A | ≤ 0.5 |
| G12A A36G U47G U54C A65U | ≤ 0.5 |
| G12A C22G G52C G58C A65U | 0.53 |
| G12A A21G C24G U28G | 0.992 |
| G12A C27G A40G | ≤ 0.5 |
| G12A A42G A45G U54A C62A | ≤ 0.5 |
| G12A C29U U64A | ≤ 0.5 |
| G12A C31U A70G | 0.803 |
| G12A A40C C55A | ≤ 0.5 |
| G12A C30G U47C U54C | ≤ 0.5 |
| G12A A37U A57C | 0.608 |
| G12A A42G A69U | 0.688 |
| G12A C27G C55A C66U | ≤ 0.5 |
| G12A C24G C33A A40C | ≤ 0.5 |
| G12A C31G G48C C66G | ≤ 0.5 |

| Variant | yeast fitness |
| --- | --- |
| G12A C29A G67C | ≤ 0.5 |
| G12A A37C A45C G52C A70U | ≤ 0.5 |
| G12A C22A A57C U64A | ≤ 0.5 |
| G12A A21G C24G U28G C46U | 0.582 |
| G12A A43U A45C G67C G68U | ≤ 0.5 |
| G12A A40C | 0.792 |
| G12A A40U | 1 |
| G12A A40G | 0.871 |
| G12A A42G | 0.837 |
| G12A A36U A37G | 0.543 |
| G12A C27A C30G G68U | ≤ 0.5 |
| G12A C24G A43C C62U A65G | 0.636 |
| G12A C22U C31G G48C | ≤ 0.5 |
| G12A C31G C34A | 0.585 |
| G12A C22U C30G C31A G39C A57G | ≤ 0.5 |
| G12A C29G C34U A36C C61A | 0.553 |
| G12A A36G C55U A69U | ≤ 0.5 |
| G12A C27G A43G U64G | ≤ 0.5 |
| G12A C31A U32C U53C C60G | ≤ 0.5 |
| G12A A45C | 0.834 |
| G12A C31U C61U U64A | ≤ 0.5 |
| G12A C29U | 0.735 |
| G12A A21U C55G C60A C61G C66G | ≤ 0.5 |
| G12A C30U U47A U54C | ≤ 0.5 |

| Variant | yeast fitness |
| --- | --- |
| G12A C29U C55G A65U | ≤ 0.5 |
| G12A C22G A45G C49U U53A C66G | ≤ 0.5 |
| G12A C24G U26G A40U | ≤ 0.5 |
| G12A A69U | 1.03 |
| G12A A69C | 0.866 |
| G12A A69G | 0.907 |
| G12A A43U | 0.889 |
| G12A A43G | 0.988 |
| G12A A43C | 0.855 |
| G12A C29A C31G C60A | ≤ 0.5 |
| G12A C27A G56C | 0.533 |
| G12A C31U A36C G39C C55U A57U | ≤ 0.5 |
| G12A C29A G68A A69C | ≤ 0.5 |
| G12A C22G A69U | 0.791 |
| G12A A45G U47C U59A | ≤ 0.5 |
| G12A A70C | 0.936 |
| G12A C22U A37U G50C C66U | 0.538 |
| G12A C24G C29A A69U A70G | ≤ 0.5 |
| G12A C30A A70U | 0.759 |
| G12A A36G U47G A65U | 0.646 |
| G12A C30A C46G | 0.649 |
| G12A C27G A69C | ≤ 0.5 |
| G12A C24U C34U | 0.519 |
| G12A C24U C34G | 0.696 |

| Variant | yeast fitness |
| --- | --- |
| G12A C22G C31G | 0.662 |
| G12A A40C C61A | ≤ 0.5 |
| G12A A37G A43G U53A G58C C66G | ≤ 0.5 |
| G12A C29A U35A | ≤ 0.5 |
| G12A C22U C24U | ≤ 0.5 |
| G12A C24U A36C C46U C60U A65C | 0.729 |
| G12A A42U C60G A69G | ≤ 0.5 |
| G12A A40G C46A C61U | ≤ 0.5 |
| G12A A65G A69C | 0.556 |
| G12A A43U A45C A57G C60U G68C | ≤ 0.5 |
| G12A A37G G39C A57C | ≤ 0.5 |
| G12A C27U C33U U47A A70C | ≤ 0.5 |
| G12A A42C C55U | ≤ 0.5 |
| G12A A36G C49G | ≤ 0.5 |
| G12A C22A C24A A36U U53A | ≤ 0.5 |
| G12A C27U G51C A57U | 0.534 |
| G12A C24G C29A U47A C62A | ≤ 0.5 |
| G12A A42C C49A C61U | ≤ 0.5 |
| G12A A57C A65C A70C | ≤ 0.5 |
| G12A C24U G38C C62G | ≤ 0.5 |
| G12A C27G A65G G68U | 0.544 |
| G12A C24G C29A C55U C61G A65G G68A | ≤ 0.5 |
| G12A C24U U64G | ≤ 0.5 |
| G12A C27U C30G A42G C55U A57C | ≤ 0.5 |

| Variant | yeast fitness |
| --- | --- |
| G12A C22G A57C | 0.549 |
| G12A A43U G48A C61G A70C | ≤ 0.5 |
| G12A A36C G51A | 0.603 |
| G12A A65C C66U G67U | 0.612 |
| G12A C31U C55G G67C | ≤ 0.5 |
| G12A A36C | 0.628 |
| G12A A36G | 0.906 |
| G12A C30A | 0.915 |
| G12A C30U | 0.836 |
| G12A A36C A40U G41C | 0.576 |
| G12A A21G | 1.04 |
| G12A A21C | 0.643 |
| G12A C24U C31G | 0.532 |
| G12A C27G U32G | ≤ 0.5 |
| G12A A40C U64G | ≤ 0.5 |
| G12A C30U U54C | ≤ 0.5 |
| G12A C30U U54A | 0.52 |
| G12A A36G U47G | 0.584 |
| G12A C29A A42U | 0.616 |
| G12A C24G A36G A65U | ≤ 0.5 |
| G12A A42G U54A A65C | ≤ 0.5 |
| G12A C24U G67A A69U | ≤ 0.5 |
| G12A C27G A36U | 0.599 |
